Experimental findings from ChEMBL document CHEMBL3228007, “Ergot alkaloids. Synthesis of nitrosourea derivatives of ergolines as potential anticancer agents” (J Med Chem, 1979) are described below.

Structures are written as SMILES.

A word on the T/C: it is the result in the treated group divided by that in the control group, in per cent.

Data set [1] relates to Mus musculus. In words: Toxicity in mouse allografted with mouse L1210 cells assessed as change in body weight at 25 mg/kg relative to control. Format: organism-based. Further details: dose 25 mg/kg; call rule not given here. The note with it: in vivo. The method in brief:
(§1)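 Mice bearing L1210 leukemia, six per dose group, given compound as a suspension across a range of mg/kg doses. Antitumor read-out is T/C, with cures per group recorded. Toxicity is judged by body weight loss, with loss over 4 g flagged.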

Data set [2] relates to Mus musculus. Put plainly: Toxicity in mouse allografted with mouse L1210 cells assessed as survival at 50 mg/kg. The data set is classed as organism-based. More on the design: dose 50 mg/kg. The note with it: in vivo. The method in brief:
as §1

The subject of data set [3] is Mus musculus. Put plainly: Toxicity in mouse allografted with mouse L1210 cells assessed as survival at 25 mg/kg. Format: organism-based. Further details: dose 25 mg/kg. To be noted: in vivo. An outline of the steps: as §1
Data set [4] deals with Mus musculus. In words: Toxicity in mouse allografted with mouse L1210 cells assessed as change in body weight at 6.25 mg/kg relative to control. The data set is classed as organism-based. The note with it: in vivo. Further details: dose 6.25 mg/kg. An outline of the steps: as §1
Data set [5] has as its system Mus musculus. Put plainly: Toxicity in mouse allografted with mouse L1210 cells assessed as change in body weight at 50 mg/kg relative to control. The data set is classed as organism-based. Further details: dose 50 mg/kg. To be noted: in vivo. An outline of the steps: as §1
Data set [6] deals with L1210. Put plainly: Antitumor activity against mouse L1210 cells allografted in mouse assessed as tumor growth inhibition at 25 mg/kg relative to control. Format: functional. An outline of the steps: as §1
Data set [7] concerns Mus musculus. In words: Toxicity in mouse allografted with mouse L1210 cells assessed as survival at 6.25 mg/kg. The data set is classed as organism-based. More on the design: dose 6.25 mg/kg. The note with it: in vivo. An outline of the steps: as §1
The test system of data set [8] is Mus musculus. Put plainly: Toxicity in mouse allografted with mouse L1210 cells assessed as survival at 12.5 mg/kg. Format: organism-based. More on the design: dose 12.5 mg/kg. To be noted: in vivo. The method in brief: as §1
For data set [9], the system named is Mus musculus. In words: Toxicity in mouse allografted with mouse L1210 cells assessed as change in body weight at 100 mg/kg relative to control. The data set is classed as organism-based. Further details: dose 100 mg/kg. To be noted: in vivo. The method in brief: as §1
Data set [10] has as its system L1210. In words: Antitumor activity against mouse L1210 cells allografted in mouse assessed as tumor growth inhibition at 6.25 mg/kg relative to control. Format: functional. An outline of the steps: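 L1210 leukemia in mice, six per group; compound given as a suspension across a range of dose levels; activity expressed as T/C, with cures and weight loss recorded.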

The test system of data set [11] is L1210. In words: Antitumor activity against mouse L1210 cells allografted in mouse assessed as tumor growth inhibition at 50 mg/kg relative to control. The data set is classed as functional. The method in brief:
as §1

Data set [12] relates to L1210. In words: Antitumor activity against mouse L1210 cells allografted in mouse assessed as tumor growth inhibition at 12.5 mg/kg relative to control. The data set is classed as functional. An outline of the steps: as §1
The subject of data set [13] is Mus musculus. Put plainly: Toxicity in mouse allografted with mouse L1210 cells assessed as change in body weight at 12.5 mg/kg relative to control. Further details: dose 12.5 mg/kg. Format: organism-based. The note with it: in vivo. An outline of the steps: as §1
Data set [14] is filed under the species Rattus norvegicus. In words: Inhibition of prolactin release in rat at 10 ug relative to control. The data set is classed as functional.
Data set [15] deals with L1210. In words: Antitumor activity against mouse L1210 cells allografted in mouse assessed as tumor growth inhibition at 100 mg/kg relative to control. Format: functional. An outline of the steps: as §1
The test system of data set [16] is Mus musculus. Put plainly: Toxicity in mouse allografted with mouse L1210 cells assessed as survival at 400 mg/kg. Format: organism-based. Further details: dose 400 mg/kg. The note with it: in vivo. The method in brief: as §1
Data set [17] concerns Mus musculus. In words: Toxicity in mouse allografted with mouse L1210 cells assessed as change in body weight at 400 mg/kg relative to control. The data set is classed as organism-based. Further details: dose 400 mg/kg. The note with it: in vivo. The method in brief:
as §1

Data set [18] deals with L1210. Put plainly: Antitumor activity against mouse L1210 cells allografted in mouse assessed as tumor growth inhibition at 200 mg/kg relative to control. Format: functional. The method in brief:
as §1

The subject of data set [19] is Mus musculus. Put plainly: Toxicity in mouse allografted with mouse L1210 cells assessed as survival at 100 mg/kg. The note with it: in vivo. Format: organism-based. Further details: dose 100 mg/kg. The method in brief:
as §1

Data set [20] has as its system Mus musculus. In words: Toxicity in mouse allografted with mouse L1210 cells assessed as change in body weight at 200 mg/kg relative to control. The data set is classed as organism-based. More on the design: dose 200 mg/kg. To be noted: in vivo. An outline of the steps:
as §1

The subject of data set [21] is Mus musculus. Put plainly: Toxicity in mouse allografted with mouse L1210 cells assessed as survival at 200 mg/kg. The data set is classed as organism-based. Further details: dose 200 mg/kg. To be noted: in vivo. An outline of the steps: as §1
In data set [22] the test system is P388. Put plainly: Antitumor activity against mouse P388 cells allografted in mouse assessed as tumor growth inhibition at 50 mg/kg relative to control. The data set is classed as functional.
The test system of data set [23] is P388. In words: Antitumor activity against mouse P388 cells allografted in mouse assessed as tumor growth inhibition at 25 mg/kg relative to control. Format: functional.
Data set [24] concerns Mus musculus. Put plainly: Toxicity in mouse allografted with mouse P388 cells assessed as change in body weight at 100 mg/kg relative to control. The data set is classed as organism-based. Further details: dose 100 mg/kg. To be noted: in vivo.
The subject of data set [25] is P388. Put plainly: Antitumor activity against mouse P388 cells allografted in mouse assessed as tumor growth inhibition at 100 mg/kg relative to control. The data set is classed as functional.
In data set [26] the test system is Mus musculus. In words: Toxicity in mouse allografted with mouse P388 cells assessed as survival at 100 mg/kg. The data set is classed as organism-based. More on the design: dose 100 mg/kg. To be noted: in vivo.
In data set [27] the test system is Mus musculus. In words: Toxicity in mouse allografted with mouse P388 cells assessed as survival at 25 mg/kg. The data set is classed as organism-based. More on the design: dose 25 mg/kg. The note with it: in vivo.
In data set [28] the test system is L1210. In words: Antitumor activity against mouse L1210 cells allografted in mouse assessed as tumor growth inhibition at 400 mg/kg relative to control. The data set is classed as functional. The method in brief:
as §1

Data set [29] relates to Mus musculus. Put plainly: Toxicity in mouse allografted with mouse P388 cells assessed as survival at 50 mg/kg. The data set is classed as organism-based. More on the design: dose 50 mg/kg. To be noted: in vivo.
The test system of data set [30] is Mus musculus. Put plainly: Toxicity in mouse allografted with mouse P388 cells assessed as change in body weight at 50 mg/kg relative to control. Format: organism-based. Further details: dose 50 mg/kg. The note with it: in vivo.
Data set [31] deals with Mus musculus. In words: Toxicity in mouse allografted with mouse P388 cells assessed as change in body weight at 25 mg/kg relative to control. The data set is classed as organism-based. The note with it: in vivo. Further details: dose 25 mg/kg.

`C[C@H]1CC[C@H](NC(=O)N(CCCl)N=O)CC1`: the Activity was -3.4 g in data set [1]; “Non-toxic” in data set [2]; “Non-toxic” in data set [3]; 0.4 g in data set [4]; -4.8 g in data set [5]; “Non-toxic” in data set [7]. Moreover, the Activity entry in [8] is recorded as “Not Active”; in [9], -6.6 g; in data set [13] it was -0.2 g. The T/C in data set [6] is 301%; in data set [10], 187%; in data set [11], 327%; in [12] it was 256%.
Consider `CN1C[C@H](N)C[C@@H]2c3cccc4[nH]cc(c34)C[C@H]21`, for which the “inhibition (INH)” value in data set [14] is reported as 57%.
Regarding `CN1C[C@H](NC(=O)N(CCCl)N=O)C[C@@H]2c3cccc4[nH]cc(c34)C[C@H]21`, the T/C in data set [15] was found to be 248%; in data set [18], 390%; in data set [6] it was 137%; in data set [11], 154%; in [12] it was 119%. Also, the Activity result is “Non-toxic” in data set [16]; -1.4 g in data set [1]; “Non-toxic” in data set [2]; “Non-toxic” in [3]; -7.6 g in data set [17]; “Non-toxic” in data set [19]. The Activity in data set [5] was -2.8 g; in data set [20], -6 g; in data set [9] it was -4 g; in data set [21], “Non-toxic”; in data set [13], -1.2 g. Besides, the “inhibition (INH)” value in data set [14] is listed as 28%.
For `CN1C[C@H](NC(=O)N(CCCl)N=O)C[C@@H]2c3cccc4c3c(cn4N=O)C[C@H]21`, the T/C is reported as 144% in data set [15]; 166% in data set [22]; 164% in [18]; 137% in data set [23]; 201% in data set [25]; 117% in [6]. For the same compound, the T/C in data set [11] is given as 121%; in data set [12], 105%; in data set [28], 289%. Further, the Activity result in data set [16] is reported as “Non-toxic”; in data set [1] it was -1.8 g; in [2] it was “Non-toxic”; in [3] it was “Non-toxic”; in data set [17], -6.4 g; in data set [24], -1.8 g. In addition, the Activity entry in [19] is on record as “Non-toxic”; in [26], “Non-toxic”; in [5] it was -2.2 g; in data set [20], -5.2 g; in data set [9], -3.4 g; in data set [27] it was “Non-toxic”. For the same compound, the Activity entry in data set [21] was “Non-toxic”; in [29] it was “Non-toxic”; in data set [30], 0 g; in [31] it was -0.4 g; in data set [13], -1.2 g. The “inhibition (INH)” value in data set [14] worked out at 17%.
`CN1CC(CO)=C[C@@H]2c3cccc4c3c(cn4N=O)C[C@H]21`: the “inhibition (INH)” value in data set [14] is recorded as 36%.
In the case of `CN1CC(COC(=O)NCCCl)=C[C@@H]2c3cccc4[nH]cc(c34)C[C@H]21`, the “inhibition (INH)” value in data set [14] was determined as 87%.
`CN1CC(CO)=C[C@@H]2c3cccc4[nH]cc(c34)C[C@H]21`: the “inhibition (INH)” value in data set [14] is listed as 71%.
Still for that read-out and setting: the value for `CC(C)[C@H]1C(=O)N2CCC[C@H]2[C@]2(O)O[C@](NC(=O)[C@@H]3C=C4c5cccc6[nH]cc(c56)C[C@H]4N(C)C3)(C(C)C)C(=O)N12` [ERGOCORNINE] was 88%; that for `CN1C[C@H](CC#N)C[C@@H]2c3cccc4[nH]c(Cl)c(c34)C[C@H]21` [LERGOTRILE] was 71%.
